In ChEMBL document CHEMBL5260794, “Synthesis and biological evaluation of a new class of benzothiazines as neuroprotective agents” (Eur J Med Chem, 2017):
pIC50: −log10 of the molar value. Calls of active or inactive are those of the source. The rule behind the calls is not given here.

Experiments:
SH-SY5Y [1] = test: Neuroprotective activity against 6-OHDA-induced toxicity in human SH-SY5Y cells assessed as reduction in condensed and fragmented nuclei at 10 uM pretreated for 1 hr followed by 6-OHDA challenge measured after 2 hrs by DAPI staining based assay relative to control; type: functional; parameters: scale not given: the % may be the effect or the level left; conditions: time 3 hrs
How it was run: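 DAPI staining of SH-SY5Y cells pretreated 1 h with compound at 10 μM, then given 6-OHDA 55 μM for 2 h. Condensed or fragmented nuclei scored as apoptotic. Mean ± SEM of 4 independent experiments.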

Rattus norvegicus [2] = species: Rattus norvegicus; test: Neuroprotective activity against oxygen glucose deprivation/reperfusion-induced Wistar rat cortical brain assessed as reduction in glutamate release by measuring minimal effective concentration; type: functional
How it was run: (§1)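 Male Wistar rat cortical slices (400 μm) in oxygenated ACSF, pH 7.4, 1 h at room temperature, then 30 min at 37 °C. OGD for 30 min in glucose-free ACSF with 11 mM sucrose under 95% N₂/5% CO₂. Compound added in the reoxygenation buffer. Glutamate and LDH release measured. Mean ± SEM of at least four experiments, ANOVA with Dunnett test.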

SH-SY5Y [3] = test: Neuroprotective activity against 6-OHDA-induced toxicity in human SH-SY5Y cells assessed as reduction in ROS production at 0.1 to 10 uM by DCFH-DA staining based assay; type: functional, cell-based; conditions: dose 0.1-10 µM, TDE = time-dependent effect
How it was run: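 SH-SY5Y cells loaded with DCFH-DA (5 μM, 30 min) and washed. Pretreated 1 h with compound (0.1-10 μM), then 6-OHDA 55 μM. Fluorescence (ex 485/em 535 nm) read at 1 h or 24 h and expressed as % inhibition of 6-OHDA-induced ROS. 4 independent experiments.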

SH-SY5Y [4] = test: Neuroprotective activity against glutamate-induced toxicity in human SH-SY5Y cells assessed as reduction in cell detachment at 10 uM pretreated for 1 hr followed by glutamate challenge measured after 24 hrs by phase-contrast light microscopic analysis; type: functional, cell-based; conditions: time 25.0 hrs
How it was run: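 SH-SY5Y cells attached 24 h, then pretreated 1 h with compound (0.1-10 μM) before glutamate 50 mM for 24 h. Viability by MTT. Morphology under phase-contrast microscope, scored by the USP 28 grade scale (0-4). Mean ± SEM of 4 independent experiments run in triplicate or quadruplicate, ANOVA with Dunnett test.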

Rattus norvegicus [5] = species: Rattus norvegicus; test: Inhibition of high voltage-activated calcium current in Wistar rat brain piriform cortex assessed as blockade of barium current by whole cell patch clamp method; type: functional
How it was run: (§2)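 Acutely dissociated P15-P22 Wistar rat piriform cortex neurons recorded whole-cell at holding -70 mV. 5 mM Ba²⁺ was the charge carrier, with a Cs methanesulfonate pipette. HVA currents evoked by step or ramp protocols from -60 mV. Compound applied by local perfusion (DMSO 0.02-0.67%). Peak I_Ba amplitude tracked over time, and concentration-response fitted with the sum of two Hill functions.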

Rattus norvegicus [6] = species: Rattus norvegicus; test: Inhibition of high voltage-activated calcium current in Wistar rat brain piriform cortex assessed as time required to inhibit barium current by whole cell patch clamp method; type: functional; how it was run: as §2
SH-SY5Y [7] = test: Neuroprotective activity against glutamate-induced toxicity in human SH-SY5Y cells assessed as reduction in G0/G1 phase cells at 10 uM pretreated for 1 hr followed by glutamate challenge measured after 24 hrs by propidium staining based flow cytometry; type: functional, cell-based; conditions: time 25.0 hrs
How it was run: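 SH-SY5Y cells (2.5 x 10⁵ cells/mL) pretreated 1 h with compound, then given glutamate 50 mM for 24 h. Cells fixed in 70% ethanol (30 min, 4 °C), held at -20 °C for at least 24 h, stained with propidium iodide. Flow cytometry on at least 1x10⁴ cells, cell-cycle phases and sub-G₀/G₁ fraction quantified. 4 independent experiments.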

Rattus norvegicus [8] = species: Rattus norvegicus; test: Neuroprotective activity against oxygen glucose deprivation/reperfusion-induced Wistar rat cortical brain assessed as reduction in LDH release by measuring minimal effective concentration; type: functional; how it was run: as §1
SH-SY5Y [9] = test: Neuroprotective activity against glutamate-induced toxicity in human SH-SY5Y cells assessed as reduction in ROS production at 0.1 to 10 uM by DCFH-DA staining based assay; type: functional, cell-based; conditions: dose 0.1-10 µM, time 24.0 hrs, TDE = time-dependent effect
How it was run: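 SH-SY5Y cells loaded with DCFH-DA (5 μM, 30 min) and washed before treatment. Pretreated 1 h with compound (0.1-10 μM), then glutamate 50 mM. Fluorescence (ex 485/em 535 nm) read at 1 h or 24 h and expressed as % inhibition of glutamate-induced ROS. 4 independent experiments.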

Rattus norvegicus [10] = species: Rattus norvegicus; test: Inhibition of transient voltage-dependent sodium current in Wistar rat brain piriform cortex layer assessed as reduction in maximal current amplitude at 15 uM by whole cell patch clamp method; type: functional
Rattus norvegicus [11] = species: Rattus norvegicus; test: Inhibition of persistent voltage-dependent sodium current in Wistar rat brain piriform cortex layer at 50 uM by whole cell patch clamp method; type: functional
Rattus norvegicus [12] = species: Rattus norvegicus; test: Inhibition of persistent voltage-dependent sodium current in Wistar rat brain piriform cortex layer at 5 uM by whole cell patch clamp method; type: functional
Rattus norvegicus [13] = species: Rattus norvegicus; test: Inhibition of transient voltage-dependent sodium current in Wistar rat brain piriform cortex layer assessed as reduction in maximal current amplitude at 5 uM by whole cell patch clamp method; type: functional
Rattus norvegicus [14] = species: Rattus norvegicus; test: Inhibition of transient voltage-dependent sodium current in Wistar rat brain piriform cortex layer assessed as negative shift of inactivation function at 15 uM by whole cell patch clamp method; type: functional
Rattus norvegicus [15] = species: Rattus norvegicus; test: Inhibition of transient voltage-dependent sodium current in Wistar rat brain piriform cortex layer by whole cell patch clamp method; type: functional
Rattus norvegicus [16] = species: Rattus norvegicus; test: Inhibition of persistent voltage-dependent sodium current in Wistar rat brain piriform cortex layer at 15 uM by whole cell patch clamp method; type: functional

SMILES	Activity (SH-SY5Y [1]) [%]	MEC (Rattus norvegicus [2]) [µM]	Activity (SH-SY5Y [3])	Activity (SH-SY5Y [4])	pIC50 (Rattus norvegicus [5])	Time (Rattus norvegicus [6]) [ms]	Activity (SH-SY5Y [7])	MEC (Rattus norvegicus [8]) [µM]	Activity (SH-SY5Y [9])	inhibition in vivo at 15 µM (Rattus norvegicus [10]) [%]	inhibition in vivo at 50 µM (Rattus norvegicus [11]) [%]	inhibition in vivo at 5 µM (Rattus norvegicus [12]) [%]	inhibition in vivo at 5 µM (Rattus norvegicus [13]) [%]	Activity (Rattus norvegicus [14]) [mV]	inhibition (Rattus norvegicus [15])	inhibition in vivo at 15 µM (Rattus norvegicus [16]) [%]
CCCN(CCC)/C(C)=N/C1=Nc2ccccc2CS1	>20	1	Tde	Active	5.36	128.2	Active	0.1	Tde							
CCN(CC)/C(C)=N/C1=Nc2ccccc2CS1	>20	0.1	Tde	Active	5.27		Active	0.1	Tde	24.2	91.8	70.7	26.4	11.8	Dose-Dependent Effect	77
